Data taken from ChEMBL document CHEMBL2331443, “Synthesis and biological evaluation of a new class of 4-aminoquinoline-rhodanine hybrid as potent anti-infective agents” (Eur J Med Chem, 2013).
≈ marks a conversion by molar mass, not a printed value.

What was measured:
[1] = test system: Plasmodium yoelii; test: Antimalarial activity against Plasmodium yoelii infected in erythrocytes assessed as inhibition of beta-hematin formation after 16 hrs by BHIA assay; type: functional, cell-free
Procedure, shortened: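 Plasma from infected animal blood at 50% parasitemia (cardiac puncture into 2.0% citrate, spun 5000 rpm, 10 min, 4 °C). Reaction in 1.0 mL: 100 mM sodium acetate pH 5.1, hemin as substrate, plasma, 1–20 µg compound; controls without compound. Triplicate, 37 °C, 16 h, rotary shaker. Pellet washed, dissolved in 2 N NaOH, absorbance 400 nm; IC50 by nonlinear regression of dose-response.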

[2] = Selectivity index, ratio of CC50 for african green monkey Vero cells to IC50 for Plasmodium falciparum K1; type: functional
[3] = test system: Plasmodium falciparum; test: Antimalarial activity against Plasmodium falciparum 3D7 assessed as parasite growth inhibition after 72 hrs by MSF assay; type: functional, organism-based; details: 3D7, 72 h
Procedure, shortened: (§1)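 P. falciparum cultures in RPMI-1640-FBS; DMSO stock 5 mg/ml diluted in medium, duplicate wells; 1.0% parasitized cell suspension at 0.8% parasitemia. Incubated 37 °C, 5% CO2 air mixture, 72 h. Lysis buffer with 2× SYBR Green I added, 1 h at 37 °C. Fluorescence read at 485 ± 20 nm excitation / 530 ± 20 nm emission; IC50 by logit regression.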

[4] = test system: Plasmodium falciparum; test: Antimalarial activity against Plasmodium falciparum K1 assessed as parasite growth inhibition after 72 hrs by MSF assay; type: functional, organism-based; details: K1, 72 h; procedure, shortened: as §1
[5] = Cytotoxicity against mouse bone marrow derived macrophage assessed as growth inhibition after 48 hrs by MTS assay; type: cell-based
Procedure, shortened: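 Macrophages washed, plated at 10^5 cells per well in supplemented DMEM, 37 °C, 5% CO2, medium changed every 3rd day, used after 5 days. Compounds added in antibiotic-free, FBS-supplemented DMEM for 48 h at 37 °C, 5% CO2. MTS added for 2 h, absorbance 490 nm; DMSO wells taken as 100% survival.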

[6] = test system: Vero; test: Cytotoxicity against african green monkey Vero cells assessed as growth inhibition after 24 hrs by MTS assay; type: cell-based; details: Chlorocebus sabaeus
Procedure, shortened: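 Vero cells plated at 20,000 per well in MEM with antibiotics + 10% FBS, allowed to adhere overnight at 37 °C, 5% CO2. Compound dilutions added in MEM + 10% FBS; known toxic compound positive control, DMSO negative control. After 24 h, MTS added, 2 h at 37 °C, absorbance 490 nm; DMSO wells taken as 100% survival.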

[7] = test system: Mycobacterium tuberculosis; test: Antitubercular activity Mycobacterium tuberculosis H37Rv assessed as growth inhibition after 4 weeks; type: functional; details: 672 h
Procedure, shortened: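 M. tuberculosis H37Rv from Lowenstein-Jensen culture, harvested in N-saline with 0.05% Tween-80 and made single-cell with glass beads. Working inoculum 2 × 10⁷ cfu/mL spread on drug-containing slanted solid medium. Incubated 37 °C for 4 weeks, watching for colonies. Drug-free tubes as control, isoniazid as reference. MIC taken as the lowest concentration giving complete growth inhibition at this inoculum.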

In the case of O=C1/C(=C/c2ccc([N+](=O)[O-])cc2)SC(=S)N1CCCNc1ccnc2cc(Cl)ccc12, the IC50 [1] is reported as 3.23 µg/mL (≈ 6.66 µM), the “Ratio CC50/IC50” value [2] is reported as 180.38 and the IC50 [3] is reported as 23.5 nM. The IC50 [4] was 45.5 nM.

In the case of O=C1/C(=C/c2cccc([N+](=O)[O-])c2)SC(=S)N1CCCNc1ccnc2cc(Cl)ccc12, the IC50 [1] is reported as 3.93 µg/mL (≈ 8.1 µM), the “Ratio CC50/IC50” value [2] is reported as 106.4 and the IC50 [3] is reported as 96 nM. The IC50 [4] was 50.4 nM.

With O=C1/C(=C/c2ccc(F)cc2)SC(=S)N1CCCNc1ccnc2cc(Cl)ccc12 the IC50 [1] was 4.3 µg/mL (≈ 9.39 µM), the “Ratio CC50/IC50” value [2] was 2083.58 and the IC50 [3] was 93.9 nM. For the same molecule, the IC50 [4] was 13.2 nM.

For O=C1/C(=C/c2ccc(Cl)cc2)SC(=S)N1CCCNc1ccnc2cc(Cl)ccc12, the IC50 [1] was 3.26 µg/mL (≈ 6.87 µM), the “Ratio CC50/IC50” value [2] was 442.83 and the IC50 [3] was 76.5 nM. For the same molecule, the IC50 [4] was 94.2 nM.

For CN(C)c1ccc(/C=C2\SC(=S)N(CCCNc3ccnc4cc(Cl)ccc34)C2=O)cc1, the IC50 [1] was 6.35 µg/mL (≈ 13.1 µM), the “Ratio CC50/IC50” value [2] was 4195.05 and the IC50 [3] was 49.3 nM. It also gave an IC50 [4] of 66.2 nM.

For O=C1/C(=C/c2ccccc2[N+](=O)[O-])SC(=S)N1CCCNc1ccnc2cc(Cl)ccc12, the IC50 [1] was 3.3 µg/mL (≈ 6.8 µM), the IC50 [5] was 70700 nM and the “Ratio CC50/IC50” value [2] was 639.19. The IC50 [6] was greater than 100000 nM, the IC50 [3] was 38.2 nM and the MIC [7] was 6.25 µM (≈ 3.03 µg/mL). For the same molecule, the IC50 [4] was 83.8 nM.

For O=C1/C(=C/c2ccccc2)SC(=S)N1CCNc1ccnc2cc(Cl)ccc12, the IC50 [1] was 8.21 µg/mL (≈ 19.3 µM), the “Ratio CC50/IC50” value [2] was 29.16 and the IC50 [3] was 58.7 nM. The IC50 [4] was 104 nM.

With CCc1ccc(/C=C2\SC(=S)N(CCNc3ccnc4cc(Cl)ccc34)C2=O)cc1 the IC50 [1] was 6.73 µg/mL (≈ 14.8 µM), the “Ratio CC50/IC50” value [2] was 17.51 and the IC50 [3] was 42.7 nM. For the same molecule, the IC50 [4] was 95.7 nM.

Work on O=C1/C(=C/c2ccccn2)SC(=S)N1CCNc1ccnc2cc(Cl)ccc12 yielded an IC50 [1] of 16.5 µg/mL (≈ 38.6 µM), an IC50 [3] greater than 1170 nM and an IC50 [4] greater than 1100 nM.

In the case of O=C1/C(=C/c2ccc([N+](=O)[O-])cc2)SC(=S)N1CCNc1ccnc2cc(Cl)ccc12, the IC50 [1] is reported as 12.8 µg/mL (≈ 27.1 µM), the “Ratio CC50/IC50” value [2] is reported as 56.19 and the IC50 [3] is reported as 870 nM. For the same molecule, the IC50 [4] was 840 nM.

For COc1cc(/C=C2\SC(=S)N(CCNc3ccnc4cc(Cl)ccc34)C2=O)cc(OC)c1OC, the IC50 [1] was 7.31 µg/mL (≈ 14.2 µM), the “Ratio CC50/IC50” value [2] was 88.79 and the IC50 [3] was 34.8 nM. It also gave an IC50 [4] of 59.3 nM.

In the case of O=C1CSC(=S)N1CCNc1ccnc2cc(Cl)ccc12, the IC50 [1] is reported as 4.9 µg/mL (≈ 14.5 µM), the “Ratio CC50/IC50” value [2] is reported as 112.54 and the IC50 [3] is reported as 181 nM. For the same molecule, the IC50 [4] was 80.1 nM.

With O=C1CSC(=S)N1CCCNc1ccnc2cc(Cl)ccc12 the IC50 [1] was 8.16 µg/mL (≈ 23.2 µM), the “Ratio CC50/IC50” value [2] was 88.3 and the IC50 [3] was 200 nM. The IC50 [4] was 45.1 nM.

For O=C1CSC(=S)N1CCCCNc1ccnc2cc(Cl)ccc12, the IC50 [1] was 6.21 µg/mL (≈ 17 µM), the “Ratio CC50/IC50” value [2] was 75.44 and the IC50 [3] was 242 nM. The MIC [7] was 12.5 µM (≈ 4.57 µg/mL) and the IC50 [4] was 58.2 nM.

For O=C1/C(=C/c2ccccc2)SC(=S)N1CCCCNc1ccnc2cc(Cl)ccc12, the IC50 [1] was 4.03 µg/mL (≈ 8.88 µM), the “Ratio CC50/IC50” value [2] was 113.53 and the IC50 [3] was 43.5 nM. For the same molecule, the IC50 [4] was 153 nM.

In the case of CCc1ccc(/C=C2\SC(=S)N(CCCCNc3ccnc4cc(Cl)ccc34)C2=O)cc1, the IC50 [1] is reported as 6.21 µg/mL (≈ 12.9 µM), the “Ratio CC50/IC50” value [2] is reported as 102.86 and the IC50 [3] is reported as 54.5 nM. It also gave an IC50 [4] of 144 nM.

For O=C1/C(=C/c2ccncc2)SC(=S)N1CCCCNc1ccnc2cc(Cl)ccc12, the IC50 [1] was 6.3 µg/mL (≈ 13.8 µM), the “Ratio CC50/IC50” value [2] was 60.39 and the IC50 [3] was 93.5 nM. The IC50 [4] was 308 nM.

For O=C1/C(=C/c2ccco2)SC(=S)N1CCCCNc1ccnc2cc(Cl)ccc12, the IC50 [1] was 2.78 µg/mL (≈ 6.26 µM), the IC50 [5] was 70700 nM and the “Ratio CC50/IC50” value [2] was 92.72. For the same molecule, the IC50 [6] was greater than 100000 nM, the IC50 [3] was 35 nM and the MIC [7] was 6.25 µM (≈ 2.77 µg/mL). For the same molecule, the IC50 [4] was 151 nM.

With O=C1/C(=C/c2ccc([N+](=O)[O-])cc2)SC(=S)N1CCCCNc1ccnc2cc(Cl)ccc12 the IC50 [1] was 17.3 µg/mL (≈ 34.7 µM), the “Ratio CC50/IC50” value [2] was 3720.88 and the IC50 [3] was 40 nM. For the same molecule, the IC50 [4] was 88.8 nM.

For CN(C)c1ccc(/C=C2\SC(=S)N(CCCCNc3ccnc4cc(Cl)ccc34)C2=O)cc1, the IC50 [1] was 4.23 µg/mL (≈ 8.51 µM), the “Ratio CC50/IC50” value [2] was 422.41 and the IC50 [3] was 31 nM. It also gave an IC50 [4] of 54.6 nM.

With COc1cc(/C=C2\SC(=S)N(CCCCNc3ccnc4cc(Cl)ccc34)C2=O)cc(OC)c1OC the IC50 [1] was 3.93 µg/mL (≈ 7.22 µM), the “Ratio CC50/IC50” value [2] was 110.08 and the IC50 [3] was 43.1 nM. It also gave an MIC [7] of 12.5 µM (≈ 6.8 µg/mL) and an IC50 [4] of 70.1 nM.

With COc1ccc(/C=C2\SC(=S)N(CCCCNc3ccnc4cc(Cl)ccc34)C2=O)c2ccccc12 the IC50 [1] was 4.05 µg/mL (≈ 7.58 µM), the IC50 [5] was greater than 100000 nM and the “Ratio CC50/IC50” value [2] was 356.27. It also gave an IC50 [6] greater than 100000 nM, an IC50 [3] of 280 nM and an MIC [7] of 6.25 µM (≈ 3.34 µg/mL). For the same molecule, the IC50 [4] was 284 nM.

With COc1cc(/C=C2\SC(=S)N(CCCNc3ccnc4cc(Cl)ccc34)C2=O)cc(OC)c1OC the IC50 [1] was 3.33 µg/mL (≈ 6.28 µM), the “Ratio CC50/IC50” value [2] was 193.92 and the IC50 [3] was 56 nM. It also gave an IC50 [4] of 42.2 nM.

In the case of COc1ccc(/C=C2\SC(=S)N(CCCNc3ccnc4cc(Cl)ccc34)C2=O)c2ccccc12, the IC50 [1] is reported as 2.65 µg/mL (≈ 5.1 µM), the “Ratio CC50/IC50” value [2] is reported as 64.55 and the IC50 [3] is reported as 90.7 nM. The IC50 [4] was 59.3 nM.

Work on CCN(CC)CCCC(C)Nc1ccnc2cc(Cl)ccc12 (stereo not drawn) [CHLOROQUINE] yielded an IC50 [1] of 4.3 µg/mL (≈ 13.4 µM).

Work on NNC(=O)c1ccncc1 [ISONIAZID] yielded an IC50 [5] greater than 100000 nM, an IC50 [6] greater than 100000 nM and an MIC [7] of 0.217 µM (≈ 0.0298 µg/mL).

With CO[C@H]1/C=C/O[C@@]2(C)Oc3c(C)c(O)c4c(O)c(c(/C=N/N5CCN(C)CC5)c(O)c4c3C2=O)NC(=O)/C(C)=C\C=C\[C@H](C)[C@H](O)[C@@H](C)[C@@H](O)[C@@H](C)[C@H](OC(C)=O)[C@@H]1C [RIFAMPIN] the IC50 [5] was greater than 100000 nM, the IC50 [6] was greater than 100000 nM and the MIC [7] was 0.243 µM (≈ 0.2 µg/mL).
